Consider 12 molecules from ChEMBL document CHEMBL1146376, “Antiviral activity of berberine and related compounds against human cytomegalovirus” (Bioorg Med Chem Lett, 2007).

Usually pIC50 stands for the IC50 on a negative log10 scale, so that one unit is a factor of ten. A low value points to a high IC50. What is called CC50 is the concentration at which the toxic effect on the cells reaches its halfway point.

The test system of data set [1] is Human betaherpesvirus 5. The data set can be described thus: Antiviral activity against HCMV in MRC5 cells by plaque reduction assay. It is filed as functional, organism-based. The following applies: Human betaherpesvirus 5, MRC5. Summed up: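 HCMV plaque yield reduction assay in MRC-5 cells. IC50 is the 50% inhibitory concentration. Values are means of three experiments.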
On the technique in general: In a plaque reduction assay, fewer plaques than in the control indicate reduced infectivity or spread.

Data set [2] concerns MRC5. Description: (§1) Cytotoxicity against MRC5 cells. It is filed as cell-based, Homo sapiens. The following applies: Homo sapiens, MRC5.
Data set [3] in a line: Selectivity index, ratio of CC50 for MRC5 cells to IC50 for HCMV. Type of data set: functional. Summed up:
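Ratio of CC50 (50% cytotoxic concentration in MRC-5 cells) to IC50 from the HCMV plaque yield reduction assay in MRC-5 cells. Values are means of three experiments.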

Data set [4] is described as follows: as §1. It is filed as cell-based, Homo sapiens. Conditions: human, MRC5 cells.
In data set [5] the test system is Human betaherpesvirus 5. Description: Inhibition of HCMV penetration to MRC5 cells at 0.2 to 2 uM. It is filed as functional, organism-based. Summed up: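 HCMV (about 100 PFU/well) was bound to pre-chilled MRC-5 monolayers for 1 h at 4 C, then washed three times with ice-cold PBS. Cells were shifted to 37 C in medium with compound (final 0.2, 0.5, 1 or 2). At 0, 0.5, 1, 2, 3, 6 and 10 h, unpenetrated virus was inactivated with 40 mM citrate buffer pH 3.0 for 1 min. Plaques were counted under 0.5% methylcellulose overlay.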

Data set [6] concerns Human betaherpesvirus 5. Description: Inhibition of HCMV proliferation in MRC5 cells after 24 hrs post-infection at 10 uM by plaque assay. It is filed as functional, organism-based. In a few lines: (§2)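 Time-of-addition: MRC-5 cultures were infected at 0.5 PFU/cell, and compound (10 µM) was added at set times from 0 to 120 h post-infection. Virus titre was measured by plaque assay at 168 h post-infection and expressed as percent of control plaque numbers. Values are means of duplicate assays.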

Data set [7] deals with Human betaherpesvirus 5. The data set can be described thus: Inhibition of HCMV proliferation in MRC5 cells after 54 hrs post-infection at 10 uM by plaque assay. Type of data set: functional, organism-based. Summed up:
as §2

For data set [8], the system named is Human betaherpesvirus 5. The data set can be described thus: Inhibition of HCMV adsorption to MRC5 cells at 0.2 to 2 uM by infectious centre assay. It is filed as functional, organism-based. Summed up:
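Infectious centre assay for adsorption: HCMV (1 PFU/cell), MRC-5 cell suspension (1 · 10^5 cells/mL) and compound (final 0.2, 0.5, 1, 2) were chilled on ice 2 h, then mixed and held 1 h at 4 C. Cells were washed with ice-cold PBS to remove unbound virus and compound. Pellets were diluted 100- or 1000-fold and plated onto MRC-5 monolayers for plaque counting.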

pIC50: −log10 of the molar value. Active and inactive are the calls of the source. The rule behind the calls is not given here. Where only a bound is given, the exact number is not on record here.

For the molecule `COc1ccc2c(c1OC)C(C#N)N1CCc3cc4c(cc3C1=C2)OCO4` (stereo not given), the pIC50 in data set [1] is 6.06; in data set [2], 4.80. Also, the “Ratio CC50/IC50” value in data set [3] is reported as 18.

For `COc1cc(OC)c2c(c1)OC(c1ccc(OC)c(OC)c1)C(OC)C2` (stereo not given), the negative-log IC50 (pIC50) in data set [1] is 4.77. Further, in data set [4], the CC50 stood at 68 µM. Besides, the “Ratio CC50/IC50” value in data set [3] is 4.

Take `COc1cc(OC)c2c(c1)OC(c1ccc(OC)c(OC)c1)C(O)C2` (stereo not given): the pIC50 in data set [1] was below 3.70. Further, in data set [4], half-maximal cytotoxicity (CC50) was put at 190 µM. In data set [3], the “Ratio CC50/IC50” value is recorded as below 1.

With `COc1ccc(C2CC(=O)c3c(OC)cc(O)cc3O2)cc1` (stereo not given), the pIC50 in data set [1] is 4.04. This molecule also gave a CC50 in data set [4] of 12 µM. The “Ratio CC50/IC50” value in data set [3] turned out to be 0.13.

In turn, `COc1ccc2c(c1OC)C(C(Cl)(Cl)Cl)N1CCc3cc4c(cc3C1=C2)OCO4` (stereo not given) had a pIC50 in data set [1] of 6.28. This molecule also returned a CC50 in data set [4] of 8.4 µM. Besides, the “Ratio CC50/IC50” value in data set [3] stood at 16.

For `COc1cc(C[C@H]2C(=O)OC[C@@H]2Cc2ccc(OC)c(OC)c2)ccc1O` [ARCTIGENIN], the negative logarithm of the IC50 (pIC50) in data set [1] was 5.68. The same molecule gave a half-maximal cytotoxic concentration (CC50) in data set [4] of 76 µM. In addition, in data set [3], the “Ratio CC50/IC50” value stood at 36.

Consider `COc1ccc(C[C@H]2COC(=O)[C@@H]2Cc2ccc(O[C@@H]3O[C@H](CO)[C@@H](O)[C@H](O)[C@H]3O)c(OC)c2)cc1OC` [ARCTIIN], for which, in data set [1], the negative-log IC50 (pIC50) was 4.80. In data set [4], this molecule gave a CC50 of 240 µM. In addition, the “Ratio CC50/IC50” value in data set [3] is recorded as 15.

Consider `COc1ccc2cc3[n+](cc2c1OC)CCc1cc2c(cc1-3)OCO2.[Cl-]` [BERBERINE CHLORIDE], for which the result in data set [5] and in data set [8] was inactive. Besides, the pIC50 in data set [1] is 6.17. For the same molecule, the midpoint of cytotoxicity in data set [4], the CC50, lay at 74 µM. In addition, the “Ratio CC50/IC50” value in data set [3] came out at 110. Also, the outcome in data set [6] and in data set [7] was Active.

In the case of `COc1ccc2c(c1OC)CN1CCc3cc4c(cc3[C@@H]1C2)OCO4` [CANADINE], the pIC50 in data set [1] was 4.92. Besides, half-maximal cytotoxicity in data set [4] (CC50) was put at 125 µM. In data set [3], the “Ratio CC50/IC50” value is 10.

Molecule `COc1ccc2c(c1OC)CN1CCc3cc4c(cc3C1=C2)OCO4` [DIHYDROBERBERINE] showed a pIC50 in data set [1] of 4.03. For the same molecule, in data set [4], the CC50 worked out at 155 µM. Moreover, in data set [3], the “Ratio CC50/IC50” value amounted to 1.7.

In the case of `Nc1nc2c(ncn2COC(CO)CO)c(=O)[nH]1` [GANCICLOVIR], the negative logarithm of the IC50 (pIC50) in data set [1] was 6.04; in data set [2] it was 3.01. Moreover, in data set [3], the “Ratio CC50/IC50” value is listed as 1100.

In the case of `COc1ccc(Cc2nccc3cc(OC)c(OC)cc23)cc1OC.Cl` [PAPAVERINE HYDROCHLORIDE], in data set [1], the pIC50 was 4.68. Also, half-maximal cytotoxicity in data set [4] (CC50) was put at 610 µM. For the same molecule, the “Ratio CC50/IC50” value in data set [3] is 29.
